# Reference: publication PMC11582619 (Communications Biology, 2024)
# “Also recorded” adds a separate entry of the source.
# Columns and labels:
# HepG2 cells [1] = experiment: ROS levels by flow cytometry in ethanol-treated HepG2 cells; type: cell-based, human; conditions: ethanol + compound
# [2] = Plasma concentration of SSa, SSB1 and SGA after oral SSa; type: in vivo, mice; conditions: for course of plasma level after administration (in words): after oral SSa 50 mg/kg
# Procedure, shortened: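 Mice fasted 24 h, then given SSa 50 mg/kg by oral gavage. About 100 µL retro-orbital blood taken at 0, 0.5, 1, 2, 4, 6, 8, 10, 12 and 24 h; 9 mice per time point, three mice pooled per sample, n = 3. Plasma SSa, SSB1 and SGA measured by UHPLC-MS/MS against plasma-matrix calibration and QC standards. AUC by moment analysis with log-trapezoidal method.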
# HepG2 cells [3] = experiment: Oil Red O staining of ethanol-induced lipid storage in HepG2 cells; type: cell-based, human; conditions: compound 7.5 μmol/L
# [4] = test system: PGC-1α, PPAR-α, CPT-1α, ACC-1, SREBP-1C, FAS, SCD-1 (liver mRNA); type: in vivo, C57BL/6J mice; conditions: ethanol-fed mice, oral SSa
# [5] = test system: SIRT1, SREBP-1C, PPAR-α and their target genes (liver mRNA); experiment: qRT-PCR of lipid metabolism genes and SIRT1 in liver of ALD mice; type: in vivo, C57BL/6J mice; conditions: ethanol-fed mice, oral SSa
# Procedure, shortened: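 NIAAA chronic-plus-binge model in C57BL/6J mice: 14-day 5% ethanol Lieber–DeCarli diet, oral SSa (5–15 mg/kg) daily for 7 days, ethanol binge on day 15, liver harvested 9 h later. Liver mRNA measured by SYBR Green qRT-PCR (25 nmol/L primers), β-actin reference, delta-delta Ct method. Protein by western blot: 20 µg per lane, 10% SDS-PAGE, ECL detection.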
# SIRT1 [6] = experiment: Hepatic SIRT1 protein over time after gavage with SSa solution; type: in vivo, mice; conditions: 0-12 h after gavage with SSa solution
# SIRT1 [7] = experiment: Immunostaining targeting SIRT1 in mouse liver; type: in vivo, C57BL/6J mice; conditions: ethanol-fed mice, oral SSa
# Procedure, shortened: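 Male C57BL/6J mice (8 weeks) on the NIAAA chronic-plus-binge model: 5 days of Lieber–DeCarli control liquid diet, then 5% (v/v) ethanol liquid diet for 14 days. Oral SSa 5, 10 or 15 mg/kg once daily for 7 days. Day-15 oral ethanol binge; harvest under isoflurane 9 h later. Livers fixed in 4% paraformaldehyde, 5 µm sections, SIRT1 immunofluorescence imaged confocally; n = 3.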
# [8] = test system: liver, kidney, spleen, lung and heart; experiment: Short-term toxicity of SSa, 14 days by gavage, HE staining of organs; type: in vivo; conditions: male C57BL/6J mice, SSa 15 mg/kg/daily
# [9] = biological target: T1, Recombinant human SIRT1 protein (Homo sapiens, UniProt Q96EB6); experiment: Microscale thermophoresis; type: binding; conditions: Kd between SIRT1 and compound (MST), recombinant human SIRT1, RED-NHS labelled
# T1 sequence (Q96EB6 1-747): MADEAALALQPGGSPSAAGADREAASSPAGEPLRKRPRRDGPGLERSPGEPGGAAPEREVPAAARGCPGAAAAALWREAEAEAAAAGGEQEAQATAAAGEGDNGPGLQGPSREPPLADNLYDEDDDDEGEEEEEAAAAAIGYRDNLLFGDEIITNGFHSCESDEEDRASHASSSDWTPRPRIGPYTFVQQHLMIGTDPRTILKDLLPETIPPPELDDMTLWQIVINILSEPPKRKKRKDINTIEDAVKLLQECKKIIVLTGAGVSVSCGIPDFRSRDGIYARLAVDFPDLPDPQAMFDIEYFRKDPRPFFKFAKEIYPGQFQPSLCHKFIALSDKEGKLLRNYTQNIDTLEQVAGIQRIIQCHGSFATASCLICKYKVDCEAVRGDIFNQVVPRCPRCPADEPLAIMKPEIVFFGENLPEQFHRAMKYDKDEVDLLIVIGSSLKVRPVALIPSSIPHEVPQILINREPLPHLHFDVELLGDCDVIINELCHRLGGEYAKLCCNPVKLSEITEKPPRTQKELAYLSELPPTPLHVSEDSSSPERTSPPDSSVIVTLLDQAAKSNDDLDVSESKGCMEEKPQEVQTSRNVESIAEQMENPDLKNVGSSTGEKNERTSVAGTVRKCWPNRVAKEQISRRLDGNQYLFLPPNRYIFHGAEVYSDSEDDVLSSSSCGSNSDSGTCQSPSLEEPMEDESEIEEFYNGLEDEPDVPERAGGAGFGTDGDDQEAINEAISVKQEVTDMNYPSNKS
# Procedure, shortened: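 Recombinant human SIRT1 labelled with RED-NHS dye (30 min, room temperature, dark) and gel-filtered; pre-test checked labelling, adsorption and aggregation. Incubated 5 min at 24 °C before MST.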
# [10] = cited from earlier work
# [11] = test system: SIRT1, PGC-1α, PPAR-α, Deptor, mTOR, p-mTOR (liver); experiment: Western blot of liver proteins, with or without hepatic SIRT1 knockdown; type: in vivo, C57BL/6J mice; conditions: ethanol-fed mice, oral SSa
# [12] = test system: chronic-plus-binge ethanol-fed mice; experiment: Chronic-plus-binge ethanol-fed; type: in vivo, C57BL/6J mice
# [13] = test system: chronic-plus-binge ethanol-fed mice with hepatic SIRT1 knockdown; experiment: NIAAA model in mice with hepatic SIRT1 knockdown; type: in vivo, C57BL/6J mice
# Procedure, shortened: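 Hepatic SIRT1 knockdown in C57BL/6J mice by tail-vein AAV8-TBG-miR30 shRNA against mouse SIRT1, with ZsGreen tag (1 × 10^12 vg/mouse); AAV8-TBG-ZsGreen as control. Four weeks later: NIAAA chronic-plus-binge ethanol model with oral test compound once daily for 7 days. Knockdown checked by liver ZsGreen fluorescence and SIRT1 western blot. Body weight tracked, n = 6.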
# [14] = mice, after intragastric SSa 50 mg/kg
smiles,measurement,setting,value
"C[C@H]1O[C@@H](O[C@H]2CC[C@@]3(C)[C@@H](CC[C@]4(C)[C@@H]3C=CC3=C5CC(C)(C)CC[C@]5(CO)[C@@H](O)C[C@]34C)[C@]2(C)CO)[C@H](O)[C@@H](O[C@@H]2O[C@H](CO)[C@@H](O)[C@H](O)[C@H]2O)[C@H]1O [SSB1, Saikosaponin B1]",ethanol-induced ROS production,HepG2 cells [1],had no effect on ROS
same,maximal (peak) plasma concentration,[2]; [14],105.12 ng/mL
same,time of first detection in plasma,[2]; [14],0.5 h
same,time of peak plasma concentration,[2]; [14],1 h
same,course of plasma level after administration (in words),[2]; mice,undetectable after 6 h of administration; also recorded: quickly metabolized after administration
same,ethanol-induced lipid droplet accumulation (Oil red O),HepG2 cells [3],had no significant effect
"C[C@H]1O[C@@H](O[C@H]2CC[C@@]3(C)[C@@H](CC[C@]4(C)[C@@H]3C=C[C@]35OC[C@@]6(CCC(C)(C)C[C@H]63)[C@@H](O)C[C@]54C)[C@]2(C)CO)[C@H](O)[C@@H](O[C@@H]2O[C@H](CO)[C@@H](O)[C@H](O)[C@H]2O)[C@H]1O [SSa, Saikosaponin A]","liver PGC-1α, PPAR-α, CPT-1α mRNA with SIRT1 knockdown",[4],"inhibits the upregulation of PGC-1α, PPAR-α, CPT-1α induced by SSa"
same,"liver mRNA of SREBP-1C, ACC1, FAS and SCD-1",[4]; reversed by SIRT1 knockdown,"decreased the mRNA expression of SREBP-1C, ACC1, FAS and SCD-1"
same,liver mRNA of SREBP-1C and its target genes,[5],"decreased the elevation of SREBP-1C, ACC-1, FAS and SCD-1 induced by alcohol"
same,alcohol-induced decrease of SIRT1 expression in the liver,"[5]; mRNA and protein (Fig. 2I, J)",can reverse this phenomenon
same,hepatic SIRT1 protein abundance over time,SIRT1 [6],enhanced hepatic SIRT1 protein abundance at 4–12 h
same,ethanol-induced ROS production,HepG2 cells [1],significantly limited ethanol-induced ROS production
same,SIRT1 entry into the nucleus (liver immunofluorescence),SIRT1 [7],promoted SIRT1 entry into the nucleus
same,"short-term toxicity: pathological changes of liver, kidney, spleen, lung and heart (HE)",[8],no significant pathological changes
same,Kd,[9],~25.2 µM
same,maximal (peak) plasma concentration,[2]; [14],63.31 ng/mL
same,course of plasma level after administration (in words),[2]; mice,almost completely metabolized after 2 h of administration
same,course of plasma level after administration (in words),"[2]; mice, listed as SSA",quickly metabolized after administration
same,Tmax,"[2]; mouse, plasma, po, 50 mg/kg",30 min
same,intestinal absorption after oral administration,[10],poor absorbance in the intestine when administered orally
same,toxicity under intravenous injection,[10],marked hemolysis under intravenous injection
same,"liver PGC-1α, PPAR-α and Deptor protein with SIRT1 deficiency",[11],"decreases the expression of PGC-1α, PPAR-α and Deptor induced by SSa treatment"
same,body weight and liver index,"[12]; SSa 5, 10, 15 mg/kg oral",improved body weight and liver index in a dose-dependent manner
same,NAD+/NADH ratio in liver homogenate,[12]; oral SSa,increased the NAD^+/NADH ratio
same,TC and TG in liver homogenate,[12]; oral SSa,significantly reduced alcohol-induced TC and TG accumulation in the liver
same,"liver function and plasma TC, TG, γ-GT, De Ritis ratio",[12]; oral SSa,"significantly ameliorated liver function and reduced the plasma TC, TG, γ-GT content and De Ritis ratio"
same,liver lipid deposition (Oil red O staining),[12]; oral SSa,reduced alcohol-induced liver lipid deposition in a dose-dependent manner
same,liver pathology (HE staining),[12]; oral SSa,improves liver pathological injury
same,ethanol-induced lipid droplet accumulation (Oil red O),HepG2 cells [3],significantly reduced the lipid droplet accumulation induced by ethanol
same,body weight with hepatic SIRT1 knockdown,[13]; SSa administration for 7 days,had no effect on body weight
same,NAD+/NADH with hepatic SIRT1 deficiency,"[13]; ethanol-fed mice, oral SSa",the increase of NAD^+/NADH induced by SSa was also inhibited
same,hepatic pathology and lipid deposition with hepatic SIRT1 deficiency,"[13]; ethanol-fed mice, oral SSa",prevents the SSa’s improvement in alcohol-induced hepatic pathology and lipid deposition
same,liver function recovery with hepatic SIRT1 knockdown,"[13]; ethanol-fed mice, oral SSa",mitigated SSa’s improvement in alcohol-induced liver function recovery
